# Screens from PubChem.
# NPY-Y2 PAM-ag: potentiators or agonists of human neuropeptide Y receptor Y2 | activation, % at 3.6 µM | 220,000 tested, 0.45% active | P49146 | AID 1359 | cells expressing NPY-Y2, potentiator/agonist read-out; in the data active = activation above about 27%;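 also: cells stimulated with NPY near EC25 plus isoproterenol at EC100; 0% = vehicle plus submaximal agonist and 100% = vehicle plus saturating agonist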
# Target sequence (P49146 whole entry, looked up): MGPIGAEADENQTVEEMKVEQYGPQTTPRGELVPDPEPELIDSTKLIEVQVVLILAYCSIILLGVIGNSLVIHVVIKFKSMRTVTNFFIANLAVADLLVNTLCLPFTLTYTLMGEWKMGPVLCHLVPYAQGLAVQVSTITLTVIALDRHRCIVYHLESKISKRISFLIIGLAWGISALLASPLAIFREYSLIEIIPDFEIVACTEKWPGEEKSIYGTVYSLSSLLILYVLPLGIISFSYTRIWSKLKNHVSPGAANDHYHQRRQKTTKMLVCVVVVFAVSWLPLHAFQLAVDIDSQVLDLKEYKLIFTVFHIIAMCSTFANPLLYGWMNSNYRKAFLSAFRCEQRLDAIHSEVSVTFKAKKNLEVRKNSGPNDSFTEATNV
# NPY-Y1 antag: NPY-Y1 (human) receptor antagonism | P25929 | HEK293-CNG Y1 cells, membrane potential fluorescence; NPY at EC95, then isoproterenol | inhibition, % at 3.6 µM | 200,000 tested, 1% active | AID 1040;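 active = inhibition above the campaign mean inhibition of all tested compounds plus 3 SD, cut at about 20% in these data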;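 also: 0% = DMSO wells given NPY plus isoproterenol and 100% = isoproterenol alone without NPY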
#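 Test system: HEK293 cells co-expressing NPY Y1 receptor and cyclic-nucleotide gated channel; Also added: NPY (25 nM), isoproterenol (1 µM), Ro 20-1724 (25 µM); Compound dosing: one concentration, 3.6 µM, in 0.4% DMSO; Timing: dye 3 h, compound 60 min room temperature, stimulation 45 min; Technique: Membrane-potential fluorescent dye readout.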
# NPY Y2 blocker: NPY-Y2 (human) receptor antagonism. NPY-Y2 expressing cells, antagonist mode. inhibition, % at 2.7 µM. 140,000 tested, 0.99% active; in the data active = inhibition above about 17%;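 also: 0% = vehicle with agonist challenge and 100% = reference antagonist with challenge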
# m-calpain inh: calpain II (pig) inhibition. purified calpain II, fluorogenic peptide substrate, 30 min. inhibition, % at 16 µM. 220,000 tested, 0.37% active. AID 1236;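 active = inhibition above about 50%, limit read from the data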
# Tb hexokinase: blocks Trypanosoma brucei hexokinase 1 activity. 220,000 tested, 0.11% active. inhibition, % at 10 µM. recombinant TbHK1, G6PDH-coupled NADH A340;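 active = inhibition of 50% or more in the single-dose primary screen; inactive = inhibition below 50%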
# NPY-Y1 PAM-ag: potentiators or agonists of human neuropeptide Y receptor Y1; 220,000 tested, 0.37% active; activation, % at 3.6 µM; P25929; NPY-Y1 expressing cells, potentiator/agonist activation; in the data active = activation above about 33%, passing the limit was not always enough;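 also: cells stimulated with NPY at EC10 then isoproterenol at EC100; 0% = low agonist plus stimulus and 100% = saturating agonist plus stimulus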
# NPY-Y1 confirm: confirmation of human NPY-Y1 receptor potentiators or agonists. shares compounds with NPY-Y1 PAM-ag. cell-based NPY-Y1 potentiator/agonist assay. activation, % at 3.6 µM. 280 tested, 20% active; in the data active = activation above about 45%;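 also: cells challenged with NPY at its EC10 plus isoproterenol stimulus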
# NPY-Y2 counter: potentiates or activates NPY-Y2, counter-screen for NPY-Y1 hits; HEK293-CNG cells, membrane-potential fluorescence (FLIPR), 1536-well; AID 1649; shares compounds with NPY-Y1 PAM-ag; activation, % at 3.6 µM; 280 tested, 20% active; in the data active = activation above about 33%
# NPY-Y1 agonist: counter-screen for NPY-Y1 potentiators: agonists of human NPY-Y1; 280 tested, 50% active; activation, % at 3.6 µM; shares compounds with NPY-Y1 PAM-ag; HEK293 Y1-CNGC, membrane potential fluorescence, agonist mode; AID 1697;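 active = percent activation above the mean of DMSO-only control wells plus 3 SD of those wells, cut at about 18% in these data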;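 also: cells challenged with isoproterenol plus Ro 20-1724 with no NPY in test wells; Y1 agonism lowers isoproterenol-driven cAMP and reduces probe fluorescence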
# NPY-Y2 ag: activates human NPY-Y2, counter-screen for NPY-Y1 hits | shares compounds with NPY-Y1 PAM-ag | AID 1698 | 280 tested, 67% active | HEK293 Y2-CNGC, membrane potential fluorescence, agonist mode | activation, % at 3.6 µM;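 active = activation above the solvent-only control wells' mean plus 3 SD, cut at about 11% in these data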;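 also: 0% = DMSO with isoproterenol and 100% = 40 nM NPY maximal response; agonism lowers cAMP so well fluorescence drops in active wells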
# CNGC inh 2: CNG channel inhibition, counter-screen for NPY-Y1 potentiators; shares compounds with NPY-Y1 PAM-ag; inhibition, % at 3.6 µM; AID 1704; HEK293-CNG parental, isoproterenol cAMP, membrane potential fluorescence; 280 tested, 42% active;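 active = inhibition above the mean of stimulated solvent-only control wells plus 3 SD, cut at about 22% in these data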;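 also: 0% = isoproterenol-stimulated DMSO wells and 100% = unstimulated DMSO wells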
# Numbers without * were called inactive; / = not tested or not shown. Sampled rows, rich in hits. Any-hit rate of the full collection: about 2.3%.
SMILES,NPY-Y2 PAM-ag,NPY-Y1 antag,NPY Y2 blocker,m-calpain inh,Tb hexokinase,NPY-Y1 PAM-ag,NPY-Y1 confirm,NPY-Y2 counter,NPY-Y1 agonist,NPY-Y2 ag,CNGC inh 2
N/C(=N\O)c1ccc(Cl)cc1Cl,2,/,/,15,-5,-7,/,/,/,/,/
CC(C)(C)OC(=O)C(C)(C)Sc1nnc(N)s1,-5,/,/,-10,-5,9,/,/,/,/,/
O=C(/C=C/c1ccccc1)N1CCN(c2cccc(Cl)n2)CC1,-2,1,4,-12,-4,-3,/,/,/,/,/
Cc1nn(-c2ccccn2)c2c1C(=O)CC(C)(C)C2Br (configuration not stated),15,/,/,22,-7,14,/,/,/,/,/
CCCCNC(=O)c1cc2cc(CC)ccc2[nH]1,3,/,/,-67,4,11,/,/,/,/,/
COc1ccc(N(CCCN2C(=O)c3cccc4cccc(c34)C2=O)C(=O)c2ccncc2)cc1,-4,3,/,3,-10,42*,-2,-7,-11,-4,-4
COc1cc(OC)cc(C(=O)Nc2ccc(NC(=O)c3ccco3)c(Cl)c2)c1,-21,6,/,-19,-4,67*,-16,-10,-10,9,-5
Cc1c(Cl)ccc2c1NC(=O)[C@]21[C@@H]2C(=O)N(Cc3ccccc3)C(=O)[C@@H]2[C@@H]2CCCN21,8,-2,-3,-61,-8,32*,22,14,15,11*,16
OC(COc1cccc2ccccc12)CN1CCN(c2ccccc2)CC1 (configuration not stated),-10,/,/,21,2,54*,2,6,29*,17*,-22
O=C(CSc1nnc(-c2ccc(O)cc2)n1Cc1ccccc1)NNC(=O)c1ccc(Br)cc1,-7,0,1,0,8,-26,/,/,/,/,/
CCC(CC)C(=O)Nc1c2c(nn1-c1ccc(OC)cc1)CS(=O)C2 (configuration not stated),2,3,2,-17,1,41*,-2,-2,-4,2,2
CCCCC(=O)Nc1ccc(C(=O)Nc2ccc(S(=O)(=O)Nc3ccc(C)cc3)cc2)cc1,22,-11,-5,3,7,60*,20,16,10,16*,15
OC(CNC1Cc2ccccc2C1)COc1ccc(Cl)cc1 (configuration not stated),23,/,/,10,-2,45*,-4,6,17*,16*,-11
Cc1oc2ccc(O)c(CN(C)C)c2c1C(=O)c1ccccc1,14,2,/,14,7,47*,14,21,16,11*,-10
COc1ccc(N2CCN(S(=O)(=O)c3ccc(OC)cc3)CC2)cc1,2,5,0,24,1,-11,/,/,/,/,/
COc1cccc(C(=O)NC(=O)Nc2cc(C)[nH]n2)c1,-11,/,/,-5,-5,76*,-6,-5,-4,4,-2
Cc1ccc(N2C(=S)NC3c4cc(Cl)ccc4OC2(C)C3C(=O)N(C)C)cc1 (configuration not stated),26,-6,/,19,-7,35*,74*,44*,51*,47*,51*
CCCOC(=O)c1c(-c2ccc(C)cc2C)csc1NC(=O)C1C2CCC(O2)C1C(=O)O (configuration not stated),25,-1,-1,-1,11,48*,18,9,18*,13*,12
COc1ccc(Oc2c(Cl)cnn(-c3ccc(C)cc3)c2=O)cc1,13,-8,2,20,1,27,/,/,/,/,/
